From PubChem
Runt-SMMHC FRET: Runt domain-CBFb-SMMHC interaction inhibition. hit rate 0.74% among 220,000. Cerulean-Runt/Venus-CBFb-SMMHC FRET ratio 530/480, 1 h. inhibition, % at 20 µM;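 active = mean inhibition across duplicate retests at 20 µM reaching about 50%, limit read from the data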;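 also: 0% = DMSO wells and 100% = wells with excess untagged CBFb-SMMHC; inhibitors lower the FRET ratio by blocking Runt binding to CBFb-SMMHC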
TNF necrop inh: TNF-alpha cell death inhibition in Jurkat FADD-/- cells | Jurkat FADD-/- TNF necroptosis rescue, ATP luminescence, 24 h; 0 = TNF only, 100 = no-TNF cells | activation (protection from cell death), % at 10 µM | hit rate 0.068% among 220,000 | AID 463075;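 active = activation, meaning protection from cell death, of at least 50% relative to plate controls; inactive = activation below 50%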;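 also: necroptosis triggered by 40 ng/mL TNF-alpha added together with compound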
L929 necroptosis: blocks zVAD induced death of L929 cells; L929 zVAD necroptosis rescue, ATP luminescence, 24 h; with zVAD 60 µM; viability rescue, % at 10 µM; hit rate 0.38% among 220,000; AID 1377;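 active = activation, scaled between plate controls, above about 75%, limit read from the data; inactive = activation under that limit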;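 also: 0% = zVAD with DMSO and 100% = DMSO alone without zVAD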
Hck Nef HTS: human Hck-Nef kinase inhibition; P08631; Recombinant Hck-YEEI plus Nef, Z-Lyte FRET kinase assay; inhibition, % at 20 µM; hit rate 0.68% among 220,000; AID 463187;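 active = Hck-Nef kinase inhibition above about 50%, limit read from the data; inactive = inhibition below that limit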;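 also: 0% = DMSO with Hck plus Nef and 100% = Hck alone without Nef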
Target sequence (P08631 whole entry, looked up): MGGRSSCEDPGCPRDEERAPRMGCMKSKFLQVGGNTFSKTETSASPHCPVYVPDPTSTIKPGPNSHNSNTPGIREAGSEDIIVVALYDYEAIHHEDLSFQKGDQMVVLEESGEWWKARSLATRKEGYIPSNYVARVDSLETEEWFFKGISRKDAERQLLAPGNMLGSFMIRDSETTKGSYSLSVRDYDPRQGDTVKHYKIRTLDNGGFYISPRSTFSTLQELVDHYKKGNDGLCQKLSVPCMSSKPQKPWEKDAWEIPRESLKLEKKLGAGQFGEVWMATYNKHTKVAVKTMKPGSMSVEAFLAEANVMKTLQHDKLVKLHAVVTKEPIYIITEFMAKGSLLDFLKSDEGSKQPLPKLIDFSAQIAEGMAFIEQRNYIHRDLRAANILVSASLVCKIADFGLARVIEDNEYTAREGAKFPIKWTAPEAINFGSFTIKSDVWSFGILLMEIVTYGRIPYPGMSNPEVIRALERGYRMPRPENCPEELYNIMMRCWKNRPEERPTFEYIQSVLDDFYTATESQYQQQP
RanGTP-Imp inh: inhibitors of RanGTP-importin-beta interaction, primary screen, biochemical, FRET, CFP-Ran, YFP-importin-beta, homogeneous; hit rate 1.1% among 300,000; inhibition, % (no concentration beside the values); cell-free CFP-Ran/YFP-importin-beta FRET ratio; AID 2216;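 active = more than half of the replicate wells show a fall in the fluorescence ratio signal beyond about 16%, limit read from the data, passing the limit was not always enough; inconclusive = exactly half of the replicate wells pass the set limit; inactive = fewer than half of replicates pass the limit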;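 also: 0% = DMSO wells and 100% = Ran loaded with GDP instead of GTP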
Runt-CBFb FRET: Runt domain-CBFb interaction inhibition; Cerulean-Runt/Venus-CBFb FRET ratio 530/480, 1 h; inhibition, % at 20 µM; hit rate 0.46% among 220,000; AID 1496;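 active = inhibition over about 50% at 20 µM in the single-dose screen, limit read from the data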;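 also: 0% = DMSO wells and 100% = excess unlabeled CBFb competitor control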
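Reagent – Venus-CBFb binding partner, 100 nM · Assay system – Cerulean-tagged RUNX1 Runt domain (FRET donor) fusion protein · Input – 100 nM per protein · Incubation – two 1 h room-temperature incubations shielded from light · Measured by – FRET fluorescence · Medium – Tris buffer pH 7.5 with salts and BSA · Benchmarks – unlabeled CBFb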
YIC FRET counter: counter-screen: alters YIC FRET probe signal | shares compounds with RanGTP-Imp inh | Purified YIC probe, intramolecular FRET ratio YFP/CFP | IC50, µM | hit rate 40% among 1,000 | AID 435026;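 active = fitted half-maximal inhibitory concentration no more than tenfold above the top dose tested; inconclusive = flat fit with 30 to 70% activity, or poor fit; inactive = half-maximal concentration beyond tenfold above the top dose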
The depositor's hits bear a star; i = inactive; ? = inconclusive; . = no result shown. Shown are actives, neighbours in structure and some others; about 2.1% of the full set was active somewhere.

SMILES	Runt-SMMHC FRET	TNF necrop inh	L929 necroptosis	Hck Nef HTS	RanGTP-Imp inh	Runt-CBFb FRET	YIC FRET counter
CC(=O)c1c[nH]c2ccc(C)cc2c1=O	-4	0	0	-1	7	0	.
Cc1ccc(Cl)cc1-n1c(=O)cc(N2CC(C)OC(C)C2)[nH]c1=O (stereo unspecified)	-6	0	0	5	56*	0	>50
Cc1cc(N/N=C/c2cccc(Br)c2)nc2ccccc12	-10	2	2	1	5	-4	.
Clc1ccc(/C=C/c2ncc3ccccn23)cc1	.	-4	-1	26	24*	.	2.5*
c1cncc(CNC2CCCc3ccccc32)c1 (stereo unspecified)	-2	-2	0	3	-3	-2	.
Cc1sc(NC(=S)NC(=O)c2ccco2)c(C(N)=O)c1C	-8	1	4	6	-4	31	.
Cc1ccc(N=Cc2cc3c(cc2[N+](=O)[O-])OCO3)cc1[N+](=O)[O-]	.	.	.	.	20*	.	>50
CCOc1ccc(C)cc1S(=O)(=O)Nc1ccc(Cl)cn1	3	0	-1	-1	19*	-2	>50
CCc1nnc(NC(=O)c2c(C)nn(-c3ccccc3)c2Cl)s1	-1	0	0	-2	20*	-2	>50
O=S(=O)(NCc1ccccc1)c1ccc(Cl)c(S(=O)(=O)NCc2ccccc2)c1	0	1	0	1	0	2	.
Cn1c(SCc2cccc([N+](=O)[O-])c2)nc2c(c1=O)SCC2	-1	-1	-1	22	16*	0	>50
CC(C)(C)C1=CC(=Nc2ccccc2N)C=C(C(C)(C)C)C1=O	4	1	1	2	-2	-4	.
CCOC(=O)c1c(/N=C/c2ccc(C)cc2O)sc2c1CCN(C)C2	-2	1	-1	17	60*	14	>26
Cc1ccc2nc(N3CCN(C(=O)c4ccc(F)cc4)CC3)c(C#N)cc2c1	.	.	.	.	22*	.	25*
CN(C)C(=O)CCSc1nnc(-c2ccncc2)o1	-3	-1	10	24	8	-1	.
O=c1oc2c(CN3CCCCC3)c(O)ccc2c2c1CCCC2	50	0	0	37	9	23	.
Cc1ccc(OCC(=O)NCCNC(=O)c2ccc(C)nc2)cc1	.	.	.	.	21*	.	>50
Cc1noc(C)c1COc1cccc(C(=O)Nc2ccc(C#N)cc2)c1	-2	-3	1	-1	7	0	.
C=CCn1c(O)c(N=NC(=S)Nc2ccccc2F)c2cc(S(=O)(=O)N3CCOCC3)ccc21	-7	1	1	26	18*	0	>50
Cc1ccccc1C(=O)N1CCCC(N2CCN(Cc3ccc4c(c3)OCO4)CC2)C1 (stereo unspecified)	.	.	.	.	2	.	.
COc1ccc(C(=O)O)cc1S(=O)(=O)N(C)C	-1	0	4	17	26*	0	>50
CCOCCCn1c(=N)c(C(=O)NCc2ccc3c(c2)OCO3)cc2c(=O)n3cccc(C)c3nc21	163*	-8	0	7	29*	60*	18*
CCCc1n(CC(O)COCc2ccccc2)c2ccccc2[n+]1C (stereo unspecified)	13	0	2	-4	35*	-8	>50
O=C(COC(=O)c1ccc2ccccc2c1)NCCCc1ccccc1	1	1	-1	1	17*	-2	>50
Cc1noc(C)c1NC(=O)N(C)C[C@@H]1Oc2ccc(N(C)C)cc2CC(=O)N([C@H](C)CO)C[C@H]1C	.	.	.	.	.	.	>50
SMILES	Runt-SMMHC FRET	TNF necrop inh	L929 necroptosis	Hck Nef HTS	RanGTP-Imp inh	Runt-CBFb FRET	YIC FRET counter
Cc1ccc(-c2c(C(=O)N/N=C/c3ccc4c(c3)OCO4)nnn2-c2nonc2N)cc1	.	.	.	.	23*	.	>50
O=C(O)c1ccccc1C(=O)Nc1ccccc1	-3	-1	-1	5	2	7	.
Cc1ccc(CNC(=O)c2cccnc2)cc1	.	.	.	.	21*	.	>50
Cc1ccc(-c2ccc(/C=N/N=C3/NC(=O)C(CC(=O)O)S3)o2)c([N+](=O)[O-])c1 (stereo unspecified)	14	-5	0	0	-1	14	.
O=C(NCCOc1ccccc1)C1CCC(=O)N(C2CCCCCC2)C1 (stereo unspecified)	.	.	.	.	-2	.	.
Cc1ccc(O)c(O)c1	.	.	.	.	3	.	.
CCOC(=O)C1CCN(c2nc3ccccc3nc2C(C#N)C(=O)OCCOC)CC1 (stereo unspecified)	6	-3	-1	-17	?	1	.
CC(C)Sc1nc2sc(-c3ccccc3)cc2c(=O)n1N	-1	2	1	0	.	1	.
COc1ccccc1C(=O)NCCNc1nc2cc(C)cc(C)c2cc1C#N	.	.	.	.	19*	.	40*
CCc1ccc(-c2nc(CSCC(=O)N3CCN(c4ccccn4)CC3)c(C)o2)cc1	-2	-11	1	-1	18*	-3	>50
Cc1ccc(NC(=O)C2(C)Cc3ccccc3C(=O)O2)cc1 (stereo unspecified)	-3	1	1	2	1	0	.
CCN(CC)c1ccc(C=C(c2nnnn2-c2ccc(C)cc2)c2nnnn2-c2ccc(C)cc2)cc1	-195	2	1	-3	-7	-86	.
CC1=Nc2ccccc2/C1=C\c1sc(Nc2ccc(C)cc2)nc1O	-9	-6	0	3	21*	-14	>50
CCN1CCc2c(sc(NC(=O)Cc3ccccc3)c2C(=O)OC)C1	.	.	.	.	42*	.	>50
C=C(C)Cn1c(SCC(=O)O)nnc1-c1ccc(OC)cc1	1	0	0	2	22*	-1	>50
COC(=O)c1c(NC(=O)Nc2ccc(Cl)cc2)sc(C)c1C	-1	1	0	1	.	4	.
CCOCCCNC(=S)NCCCNc1nc2cc3c(cc2cc1C#N)OCO3	129*	-2	0	21	56*	20	13*
CC(C)CN=C(NS(=O)(=O)c1ccccc1)C(Cl)(Cl)Cl	1	-11	-1	3	2	-1	.
O=C(Nc1nc2ccccc2s1)c1cccc(S(=O)(=O)N2CCc3ccccc32)c1	3	-2	-1	0	-3	2	.
Cc1ccc(Oc2ccc(-c3nnc(-c4ccccc4)o3)cc2[N+](=O)[O-])cc1C	4	1	0	3	.	1	.
